CYP2C19 activ: activators of human cytochrome P450 2C19. recombinant CYP2C19, luciferin-H EGE luminescence; stronger effect = higher value; 0 = fully inhibited enzyme, 1 = untreated enzyme. activation factor at 5 µM. 96,000 tested, under 10 active. AID 1025;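 active = activation factor of at least 2 at 5 µM in the primary screen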;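 also: 0 = wells with 2.5 mM tranylcypromine and 1 = vehicle-only wells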
CYP2C19 inhib: inhibitors of human CYP2C19. CYP2C19 Supersomes, luciferin-H EGE luminescence, 30 min. inhibition, % at 5 µM. 96,000 tested, 21% active. AID 778;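 active = CYP2C19 inhibition above a set limit at 5 µM in the primary screen, cut at about 50% in these data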;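 also: plate controls were negative control wells for no effect and 2.5 mM tranylcypromine positive control for full effect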
Rev-RRE block: inhibitors of HIV-1 Rev-RRE RNA interaction | AID 704 | inhibition, % at 8 µM | 97,000 tested, 0.79% active | P05866 | Rev peptide-RRE RNA binding, FRET;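 active = inhibition above the screen-wide mean plus 3 SD, cut at about 35% in these data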;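 also: 0% = median DMSO wells and 100% = median Neomycin B control wells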
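Assay system: labelled RRE RNA duplex and labelled Rev peptide / Medium: HEPES pH 7.5 salt buffer with EDTA / Reagent: labelled Rev peptide / Schedule: 5 + 15 min at 25 °C / Signal: FRET, excitation 480 nm, emission 540 nm donor and 671 nm acceptor / Benchmarks: DMSO and neomycin B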
CYP2C9 inhib: inhibitors of human CYP2C9. CYP2C9 Supersomes, luciferin-H conversion, luminescence. inhibition, % at 5 µM. 96,000 tested, 20% active;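 active = blocking of liver enzyme CYP2C9 beyond about 50% at 5 µM, limit read from the data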
CYP2C9 activ: activators of human CYP2C9; recombinant CYP2C9, luciferin-H conversion, luminescence; stronger effect = higher value; factor 1 = untreated enzyme, 0 = blocked; 96,000 tested, 1.4% active; activation factor at 5 µM;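 active = activation factor of 2 or more for CYP2C9 at a 5 µM dose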;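 also: 0 = sulfaphenazole-blocked wells and 1 = vehicle-only wells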
Cav3 T inh: blocks human Cav3.2 T-type calcium channel. O95180. Cav3.2-expressing cells, Fluo-4 calcium fluorescence FDSS; stronger effect = lower value. B-score at 10 µM. 100,000 tested, 4% active. AID 449739;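 active = single-dose well whose peak fluorescence ratio is a statistical outlier from its plate by either plate-standardised score or position-corrected B-score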
Target sequence (O95180 whole entry, looked up): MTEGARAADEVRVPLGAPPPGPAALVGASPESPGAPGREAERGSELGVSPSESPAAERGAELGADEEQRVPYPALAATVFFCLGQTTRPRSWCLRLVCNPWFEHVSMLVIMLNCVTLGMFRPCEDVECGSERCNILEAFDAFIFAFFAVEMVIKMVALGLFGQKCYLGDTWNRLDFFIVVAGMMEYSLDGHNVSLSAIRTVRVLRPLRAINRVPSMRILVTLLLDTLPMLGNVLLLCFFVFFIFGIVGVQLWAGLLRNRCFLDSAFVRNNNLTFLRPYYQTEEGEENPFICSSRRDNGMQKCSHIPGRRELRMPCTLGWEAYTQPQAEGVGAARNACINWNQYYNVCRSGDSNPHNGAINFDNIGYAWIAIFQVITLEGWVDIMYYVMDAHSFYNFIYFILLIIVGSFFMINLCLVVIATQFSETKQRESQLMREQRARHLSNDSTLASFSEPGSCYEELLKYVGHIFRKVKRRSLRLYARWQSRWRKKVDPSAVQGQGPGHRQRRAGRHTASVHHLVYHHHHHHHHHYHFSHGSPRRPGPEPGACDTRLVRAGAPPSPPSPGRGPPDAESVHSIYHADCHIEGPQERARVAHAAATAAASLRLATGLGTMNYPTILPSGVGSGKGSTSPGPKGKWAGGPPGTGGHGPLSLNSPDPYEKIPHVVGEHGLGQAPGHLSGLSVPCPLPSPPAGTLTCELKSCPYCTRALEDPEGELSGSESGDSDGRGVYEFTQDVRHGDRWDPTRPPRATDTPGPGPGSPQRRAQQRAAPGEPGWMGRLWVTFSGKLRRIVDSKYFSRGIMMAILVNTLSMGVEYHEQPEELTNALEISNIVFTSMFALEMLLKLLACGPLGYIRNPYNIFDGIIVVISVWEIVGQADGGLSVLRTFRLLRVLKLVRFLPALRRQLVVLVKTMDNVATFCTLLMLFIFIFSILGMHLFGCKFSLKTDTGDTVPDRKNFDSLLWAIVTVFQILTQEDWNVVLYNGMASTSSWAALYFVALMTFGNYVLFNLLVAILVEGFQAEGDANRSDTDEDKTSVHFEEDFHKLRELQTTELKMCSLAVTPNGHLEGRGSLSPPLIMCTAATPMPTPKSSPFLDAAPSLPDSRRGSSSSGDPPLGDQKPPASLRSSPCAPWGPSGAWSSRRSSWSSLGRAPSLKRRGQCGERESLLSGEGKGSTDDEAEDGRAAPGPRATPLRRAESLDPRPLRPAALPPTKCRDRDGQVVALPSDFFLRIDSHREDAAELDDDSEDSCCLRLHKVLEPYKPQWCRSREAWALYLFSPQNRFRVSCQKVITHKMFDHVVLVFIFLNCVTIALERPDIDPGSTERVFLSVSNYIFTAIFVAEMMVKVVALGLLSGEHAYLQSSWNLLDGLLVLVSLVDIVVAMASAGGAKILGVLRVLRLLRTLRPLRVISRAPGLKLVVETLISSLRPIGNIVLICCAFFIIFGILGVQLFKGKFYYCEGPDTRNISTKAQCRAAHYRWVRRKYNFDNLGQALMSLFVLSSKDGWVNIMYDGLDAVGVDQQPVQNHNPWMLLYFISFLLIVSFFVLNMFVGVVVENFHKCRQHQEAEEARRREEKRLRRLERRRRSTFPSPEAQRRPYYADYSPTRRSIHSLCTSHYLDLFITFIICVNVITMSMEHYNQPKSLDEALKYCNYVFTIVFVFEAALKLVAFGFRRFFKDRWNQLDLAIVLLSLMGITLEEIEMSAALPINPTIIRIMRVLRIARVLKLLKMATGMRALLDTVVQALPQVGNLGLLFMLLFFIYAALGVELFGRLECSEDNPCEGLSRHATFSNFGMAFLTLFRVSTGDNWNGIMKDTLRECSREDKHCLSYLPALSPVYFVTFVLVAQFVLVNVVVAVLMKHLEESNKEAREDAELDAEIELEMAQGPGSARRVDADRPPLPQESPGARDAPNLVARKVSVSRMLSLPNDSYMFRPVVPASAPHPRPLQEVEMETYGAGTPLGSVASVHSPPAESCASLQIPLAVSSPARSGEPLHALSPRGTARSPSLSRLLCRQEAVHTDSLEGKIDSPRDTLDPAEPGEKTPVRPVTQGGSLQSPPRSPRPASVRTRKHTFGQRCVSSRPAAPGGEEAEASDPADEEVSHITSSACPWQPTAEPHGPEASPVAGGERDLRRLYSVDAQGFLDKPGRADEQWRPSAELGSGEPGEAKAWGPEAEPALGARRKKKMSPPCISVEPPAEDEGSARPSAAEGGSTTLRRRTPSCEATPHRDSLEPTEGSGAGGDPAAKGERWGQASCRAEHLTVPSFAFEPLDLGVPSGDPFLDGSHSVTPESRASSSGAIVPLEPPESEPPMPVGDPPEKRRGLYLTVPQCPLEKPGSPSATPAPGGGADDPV
Starred values were filed as active, the others as inactive; x = not tested or not shown. This is a sample that favours compounds with a hit; in the whole collection about 27% have one here.

SMILES	CYP2C19 activ	CYP2C19 inhib	Rev-RRE block	CYP2C9 inhib	CYP2C9 activ	Cav3 T inh
CCn1c(SCC(=O)NC(=O)NCc2ccco2)nc2sc(C)c(C)c2c1=O	0.6	36	5	27	0.7	x
O=C(Nc1ccncc1)c1ccc2c(c1)OCCO2	0.2	77*	x	50*	0.5	0.022
Cc1ccc(S(=O)(=O)c2cccc(S(=O)(=O)N3CCCC3)c2)cc1S(=O)(=O)N1CCCC1	0.5	52*	x	-4	1	-0.3
O=C(Nc1cccc(Cl)c1)OCc1cn(-c2ccc(Cl)cc2)nn1	x	x	1	x	x	x
Cc1cccc(NC(=O)c2sc(Cl)nc2-c2ccccc2)c1	0.1	91*	13	54*	0.5	-0.53
CC(C)c1nc2ccccn2c1NC1CCCCC1	0.9	8	-2	-4	1	-1.3
Cc1ccccc1NS(=O)(=O)c1cc(C(=O)N2CCCC2)ccc1C	0.8	20	6	35	0.6	1.6
COc1cc(C)nc(NC(=O)COc2ccc(Cl)cc2C)n1	0.7	34	12	-3	1	0.65
O=C(OCCN1CCN(c2ncc(C(F)(F)F)cc2Cl)CC1)c1ccc(F)cc1	0.7	27	9	69*	0.3	-0.068
CCOc1ccc(NC(=O)c2cccc3c2C(=O)N(CCOC)C3)cc1	0.8	20	10	72*	0.3	0.042
Clc1ccc(COn2nnc3ccccc32)c(Cl)c1	0.4	64*	8	8	0.9	-0.96
N#C/C(=C/N1CCOCC1)c1ccccc1	0.5	53*	5	19	0.8	0.037
COc1ccc(/C=N/n2cnnc2SCCO)cc1OC	0.8	17	2	18	0.8	-0.36
Cc1cc(OCC(=O)Nc2ccncc2)cc(C)c1Br	0	100*	7	99*	0	-1.3
Cc1ccc(S(=O)(=O)Nc2ccc3nc(N)sc3c2)cc1	0	99*	8	95*	0.1	1.7
CCNc1nc(SC)nc(N(C#N)CC(=O)OC)n1	1	3	7	-26	1.3	0.17
CN=C(Nc1ccc(Cl)cc1)c1cccc(C(F)(F)F)c1	0.3	74*	10	23	0.8	-1.1
CSCCC(NC(N)=O)C(=O)NCc1ccc(Cl)cc1 (configuration not stated)	0.7	27	6	3	1	0.049
CC(C)Cn1c(SCC(=O)N2CCN(S(=O)(=O)c3ccccc3)CC2)nc2ccccc21	0.2	80*	4	78*	0.2	-2.5
CCC(=O)NCCC(c1ccco1)c1ccccc1OC (configuration not stated)	x	x	-2	x	x	0.88
COc1ccc(C)cc1S(=O)(=O)Nc1ccc(F)c(Cl)c1	x	x	18	x	x	-3.7
O=S(=O)(Nc1ccc(-c2nc3cccnc3s2)cc1)c1cccs1	0.8	24	2	83*	0.2	0.023
CN(C(=O)COc1ccccc1)c1nnc(C23CC4CC(CC(C4)C2)C3)s1	x	x	x	x	x	0.34
CCCOc1ccc(Cc2nn[nH]n2)cc1	0.5	51*	x	25	0.7	0.1
Cc1ccc(C2=N/C(=C\N3CCCCC3)C(=O)O2)cc1	0.2	84*	-1	66*	0.3	0.59
SMILES	CYP2C19 activ	CYP2C19 inhib	Rev-RRE block	CYP2C9 inhib	CYP2C9 activ	Cav3 T inh
CCN(CC(O)Cn1c2ccccc2c2ccccc21)S(=O)(=O)c1ccc(C)cc1 (configuration not stated)	0	99*	12	90*	0.1	-4.2
CCn1c2ccc(OC)cc2c2nc3ccccc3nc21	x	x	15	x	x	-0.82
O=C(NCCN1CCOCC1)Nc1ccc(Cl)cc1	0.9	9	7	4	1	0.72
Cc1cccc(NC(=O)Cn2nc(C(F)(F)F)cc2C2CC2)c1	0.6	44	18	5	0.9	-0.99
O=C(COc1ccccc1)NC(Cc1c[nH]c2ccccc12)C(=O)O (configuration not stated)	0.7	26	7	31	0.7	0.58
COc1ccccc1OCC(=O)Nc1ccc(O)cc1C(=O)O	1.2	-20	10	14	0.9	1.7
O=C(CN1CCCCC1)N1CCCc2ccccc21	0.9	8	6	3	1	0.75
O=C(NCCc1ccccc1)c1cccs1	0.5	53*	9	5	1	0.31
Cc1ccc(-n2ccc(=O)c(-c3ccnc(SCc4cccc(Cl)c4)n3)n2)cc1	0.8	20	7	56*	0.4	0.0053
Cc1cc(NS(=O)(=O)c2ccccc2)c(C)c(Cl)c1O	0	99*	x	-182	2.8*	-2
COc1ccc(C2C(C(=O)NCC3CCCO3)c3cc(OC)c(OC)cc3C(=O)N2C)cc1OC (configuration not stated)	0.6	42	x	12	0.9	0.07
Cc1cnc(NC(=O)CSc2ncc(-c3ccccc3)n2Cc2ccco2)s1	0.7	32	13	73*	0.3	-1
CCNC(=O)n1nccc1C(C)Oc1cccc(C(F)(F)F)c1 (configuration not stated)	0.4	56*	13	26	0.7	-1.7
CCN1CCN(C(=S)c2ccc(SC)cc2)CC1	0.8	22	7	0	1	-0.061
CC(C)OC(=O)c1nnn(-c2nonc2N)c1CSc1ccccn1	0.3	74*	5	57*	0.4	x
COC(=O)c1ccc(Oc2nc(Nc3ccc(C)c(C)c3)nc(N(C)C)n2)cc1	0.4	56*	-3	71*	0.3	-1.5
CC(=O)N1CCC(C(=O)Nc2ccccc2)(N(Cc2ccccc2)C(=O)c2cccnc2)CC1	1	1	x	-3	1	0.76
CCN(CC)C(=O)CSc1nnc2sc3ccccc3n12	0.2	77*	x	-84	1.8	-0.12
O=C(CSc1nc2ccccc2o1)NCc1ccc2c(c1)OCO2	0	100*	10	95*	0.1	-3
COC(=O)c1ccc([C@H]2C=C(C(=O)O)O[C@@H](OCc3ccc(CO)cc3)C2)cc1	x	x	x	x	x	0.15
c1ccc(-c2ccccc2-c2nc(-c3ccncc3)no2)cc1	0.1	91*	6	74*	0.3	-2.1
CCOC(=O)C(C)Sc1nc(-c2ccc(OC)cc2)nc2c1c(=O)n(C)c(=O)n2C (configuration not stated)	0.9	7	x	11	0.9	x
Cc1noc(/C=C/N(C)C)c1S(=O)(=O)N1CCC(C(=O)O)CC1	1.2	-19	x	0	1	0.19

High-throughput results: PubChem BioAssay, several laboratories
